Laboratory results taken from ChEMBL document CHEMBL1151788, “Synthesis and biological activity of 1-methyl-tryptophan-tirapazamine hybrids as hypoxia-targeting indoleamine 2,3-dioxygenase inhibitors” (Bioorg Med Chem, 2008).
Calls of active or inactive are those of the source. No cut-off for these calls is given here.

Key:
[1] = target: Indoleamine 2,3-dioxygenase 1 (Homo sapiens, UniProt P14902); test: Inhibition of indoleamine 2,3-dioxygenase in aerobic condition
[2] = Hypoxic cytotoxicity ratio of IC50 for mouse EMT6/KU cells in aerobic condition to IC50 for mouse EMT6/KU cells in hypoxic condition; format: functional
Method in brief: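 IC50 values came from clonogenic survival of EMT6/KU cells after 5 h drug exposure at 37 °C, either aerobic (CO2 incubator) or hypoxic (5% CO2/95% N2 chamber), with Giemsa-stained colonies counted after 7–10 days. The ratio is IC50(aerobic)/IC50(hypoxic).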

[3] = Cytotoxicity against mouse EMT6/KU cells in hypoxic condition for 5 hrs measured after 7 to 10 days; format: functional, cell-based
Method in brief: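 Drug medium (DMSO stock diluted in medium) was added and the cells were held 5 h at 37 °C in a hypoxic chamber flushed with 5% CO2/95% N2. After drug removal, colonies grew 7–10 days, then were methanol-fixed, Giemsa-stained and counted for surviving fraction.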

[4] = Cytotoxicity against mouse EMT6/KU cells in aerobic condition for 5 hrs measured after 7 to 10 days; format: functional, cell-based
Method in brief: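 Late-log cells were plated at 10^3, 5×10^2 or 2×10^2 per dish and grown 24 h. Drug in DMSO diluted in medium was then given in a CO2 incubator at 37 °C for 5 h. After washout, colonies grew 7–10 days and were methanol-fixed, Giemsa-stained and counted.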

Row | SMILES | Activity [1] | Ratio IC50 [2] | IC50 [3] [µM] | IC50 [4] [µM] | Ki [1] [µM]
1 | O=C(NCCCCNc1n[n+]([O-])c2ccccc2[n+]1[O-])C(F)(F)F | inactive |  |  |  | 
2 | O=C(NCCCCCNc1n[n+]([O-])c2ccccc2[n+]1[O-])C(F)(F)F | inactive |  |  |  | 
3 | O=C(NCCCCCNc1nc2ccccc2[n+]([O-])n1)C(F)(F)F | inactive |  |  |  | 
4 | Cn1cc(C[C@H](NC(=O)OC(C)(C)C)C(=O)O)c2ccccc21 | inactive |  |  |  | 
5 | Nc1n[n+]([O-])c2ccccc2[n+]1[O-] [TIRAPAZAMINE] | inactive | 3.2 | 12 | 38 | 
6 | Nc1nc2ccccc2[n+]([O-])n1 | inactive |  | > 40 | > 80 | 
7 | Cn1cc(C[C@H](NC(=O)OC(C)(C)C)C(=O)NCCCCCNc2nc3ccccc3[n+]([O-])n2)c2ccccc21 |  | 1.3 | 33 | 42 | 76.3
8 | O=C(NCCCCNc1nc2ccccc2[n+]([O-])n1)C(F)(F)F | inactive |  |  |  | 
9 | Cn1cc(C[C@H](NC(=O)OC(C)(C)C)C(=O)NCCCCNc2nc3ccccc3[n+]([O-])n2)c2ccccc21 |  | 1.1 | 33 | 36 | 87.1
10 | Cn1cc(C[C@H](NC(=O)OC(C)(C)C)C(=O)NCCCCNc2n[n+]([O-])c3ccccc3[n+]2[O-])c2ccccc21 |  | >5 | 8 | > 40 | 367
11 | Cn1cc(C[C@H](NC(=O)OC(C)(C)C)C(=O)NCCCCCNc2n[n+]([O-])c3ccccc3[n+]2[O-])c2ccccc21 |  | 4.9 | 7.1 | 35 | 197
